# Results taken from publication PMC9292875 (British Journal of Clinical Pharmacology, 2021).
# Values joined by “and” are separate entries in the source; they are usually repeats but may differ in a detail not shown here. Equal values may be shown once.
# Experiments:
# [1] = tested on: patients with advanced solid malignancies; assay: Categorical evaluation of QTc, PR and QRS intervals; format: in vivo, human; conditions: of 180 patients
# How it was run: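 Patients received single twice-daily-regimen doses of 80–800 mg, either continuous or intermittent. A 12-lead digital ECG was recorded after at least 10 min semi-supine rest. Triplicate tracings were taken about 5 min apart at each time point and averaged, then read centrally. Thresholds were QTc ≥450, ≥480 and ≥500 ms; ΔQTc ≥30 and ≥60 ms; PR ≥200 ms; and QRS ≥110 ms.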
# [2] = tested on: patients with advanced solid malignancies; format: in vivo, human; conditions: linear mixed-effects model parameter estimate
# How it was run: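 The model was a prespecified linear mixed-effects structure for placebo-free oncology trials. It regressed baseline-adjusted QTcF on plasma concentration, with random intercept and slope, plus a fixed effect for baseline QTcF centred on the overall baseline mean. Fitting used restricted maximum likelihood, assuming normal random effects and residuals. Only first-dose data were used (503 time-matched points, 180 patients). Fit was checked with goodness-of-fit plots.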
# patients = conditions: available clinical data; cited from earlier work
# [3] = Plasma pharmacokinetics of capivasertib; format: in vivo, human
# [4] = tested on: patients with advanced solid malignancies; assay: Exploratory graphical analysis of model assumptions; format: in vivo, human
# How it was run: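 Before modelling, first-dose paired data were plotted to check four assumptions: no drug effect on heart rate; a suitable HR correction (RR versus uncorrected QT, QTcF and QTcB); no hysteresis (mean ΔQTcF against concentration, joined in time order per dose); and linearity (loess smooth, linear regression, binned means). Sampling was at baseline, 1, 2, 6 and 24 h (escalation/expansion) or at baseline, 2 and 4–6 h (mutation cohorts).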
smiles,measurement,setting,value
"NC1(C(=O)N[C@@H](CCO)c2ccc(Cl)cc2)CCN(c2ncnc3[nH]ccc23)CC1 [capivasertib, 4‐amino‐N‐[(1S)‐1‐(4‐chlorophenyl)‐3‐hydroxypropyl]‐1‐(7H‐pyrrolo[2,3‐d]pyrimidin‐4‐yl)piperidine‐4‐carboxamide]",Patients with QRS ≥ 110 ms,[1]; doses from 80 mg to 800 mg,5.0%
same,Patients with QTcF ≥ 480 ms,[1]; single doses 80-800 mg,No patients
same,Patients with ΔQTcF ≥ 60 ms,[1]; single doses 80-800 mg,No patients
same,ɛ Residual variability,[2],6.452 ms
same,η0 Random effect for intercept,[2],5.350 ms
same,θ0 Intercept,[2],-0.269 ms
same,θ1 Slope of capivasertib concentration vs ΔQTcF,[2],0.003 ms/(ng/mL) and 0.00337 ms/(ng/mL)
same,θ2 Impact of baseline QTcF on ΔQTcF,[2],−0.119
same,Reports of serious cardiac events or ECG changes,patients,"no reports of sudden death, torsades de pointes, seizures or electrocardiogram (ECG) changes that were considered serious"
same,Drug accumulation,[3]; 4 days on/3 days off intermittent schedule,less than twofold
same,Time at which Cmax was reached after dosing,[3]; after first dose,approximately 2 hours
same,Time to maximum ΔQTcF,[4]; after administration of first dose,≤ 2 h
same,ΔHR (change in heart rate),"[4]; after first dose, small decrease at 1 hour, not dose-dependent",≤ 10 beats per minute
same,Time delay between concentration and ΔQTcF (hysteresis plots),[4]; in vivo,No evidence of a time‐delay
